# Assay results as given in ChEMBL document CHEMBL3526105, “Cytochrome P450-mediated oxidative metabolism of abused synthetic cannabinoids found in K2/Spice: identification of novel cannabinoid receptor ligands” (Drug Metab Dispos, 2012).
# Activity calls are given as the source filed them. The rule behind the calls is not given here.
# Legend:
# [1] = molecular target: Cannabinoid receptor 1 (Mus musculus) (UniProt P47746); assay: Activation of CB1 receptor in B6SJL mouse brain membrane assessed as [35S]-GTPgammaS binding at 10 uM after 30 mins by liquid scintillation spectrophotometric analysis in presence of O-2050; assay type: functional, cell membranes
# Chain of Cannabinoid receptor 1 (Mus musculus) (P47746 whole entry): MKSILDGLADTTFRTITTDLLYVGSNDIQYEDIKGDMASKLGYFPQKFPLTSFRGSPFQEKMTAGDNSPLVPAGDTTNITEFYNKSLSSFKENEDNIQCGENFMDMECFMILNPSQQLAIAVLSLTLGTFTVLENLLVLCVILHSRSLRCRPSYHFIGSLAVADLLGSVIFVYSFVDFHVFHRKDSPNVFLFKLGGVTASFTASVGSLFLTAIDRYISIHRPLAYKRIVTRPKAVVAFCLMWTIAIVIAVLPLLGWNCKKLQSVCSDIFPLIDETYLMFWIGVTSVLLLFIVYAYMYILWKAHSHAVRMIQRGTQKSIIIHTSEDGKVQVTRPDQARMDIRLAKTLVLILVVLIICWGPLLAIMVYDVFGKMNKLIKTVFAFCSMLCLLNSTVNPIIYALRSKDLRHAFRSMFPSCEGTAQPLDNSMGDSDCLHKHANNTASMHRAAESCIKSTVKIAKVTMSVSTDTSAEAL
# [2] = molecular target: Cannabinoid receptor 1 (Mus musculus) (UniProt P47746); assay: Activation of CB1 receptor in B6SJL mouse brain membrane assessed as [35S]-GTPgammaS binding at 10 uM after 30 mins by liquid scintillation spectrophotometric analysis; assay type: functional, cell membranes
# Outline: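 Mouse brain membrane homogenate (25 μg; whole B6SJL brains, pooled, Dounce-homogenised, spun 40,000g three times). Incubated with […], 0.1 nM [35S]GTPγS in 20 mM HEPES, 10 mM MgCl2, 100 mM NaCl, 20 U/l adenosine deaminase, 0.05% BSA, 30 min at 30°C, triplicate. Nonspecific binding with 10 μM unlabelled GTPγS. Stopped by GF/B filtration; filters counted by scintillation.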
# Liver microsome [3] = assay: Drug metabolism in human liver microsomes assessed as intrinsic clearance per mg protein treated with AM2201; assay type: ADME
# Liver microsome [4] = assay: Drug level in human liver microsomes treated with JWH-018 at 10 uM after 20 mins by LC-MS/MS analysis; assay type: ADME
# Outline: (§1)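 Pooled human liver microsomes (75 μg) incubated with 10 μM substrate in 0.1 M KPO4 pH 7.4 with NADPH-regenerating system at 37°C. Reaction stopped with ethanol, centrifuged. Analytes quantified by positive-ESI LC-MS/MS against standards matrix-matched in reaction mixture, with confirmation by SRM-triggered enhanced product ion spectra library matching.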
# Cytochrome b5 [5] = molecular target: T1, Cytochrome b5 (Homo sapiens, UniProt P00167); assay: Drug metabolism assessed as cytochrome b5 (unknown origin)-mediated compound formation treated with JWH-018 at 10 uM after 90 mins by LC-MS/MS analysis in presence of oxidoreductase; assay type: ADME; details: 1.5 h
# T1 sequence (P00167 whole entry): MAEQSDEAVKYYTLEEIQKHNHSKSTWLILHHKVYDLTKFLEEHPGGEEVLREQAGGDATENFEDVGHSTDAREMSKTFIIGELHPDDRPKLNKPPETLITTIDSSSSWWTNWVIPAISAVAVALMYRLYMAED
# Liver microsome [6] = assay: Drug metabolism in human liver microsomes assessed as intrinsic clearance per mg protein treated with JWH-018; assay type: ADME
# Cytochrome P450 2C9 [7] = molecular target: T2, Cytochrome P450 2C9 (Homo sapiens, UniProt P11712); assay: Drug metabolism assessed as intrinsic clearance for human recombinant CYP2C9-mediated compound formation per nmol protein treated with JWH-018 at 10 uM after 90 mins; assay type: ADME; details: recombinant enzyme, 1.5 h
# T2 sequence (P11712 whole entry): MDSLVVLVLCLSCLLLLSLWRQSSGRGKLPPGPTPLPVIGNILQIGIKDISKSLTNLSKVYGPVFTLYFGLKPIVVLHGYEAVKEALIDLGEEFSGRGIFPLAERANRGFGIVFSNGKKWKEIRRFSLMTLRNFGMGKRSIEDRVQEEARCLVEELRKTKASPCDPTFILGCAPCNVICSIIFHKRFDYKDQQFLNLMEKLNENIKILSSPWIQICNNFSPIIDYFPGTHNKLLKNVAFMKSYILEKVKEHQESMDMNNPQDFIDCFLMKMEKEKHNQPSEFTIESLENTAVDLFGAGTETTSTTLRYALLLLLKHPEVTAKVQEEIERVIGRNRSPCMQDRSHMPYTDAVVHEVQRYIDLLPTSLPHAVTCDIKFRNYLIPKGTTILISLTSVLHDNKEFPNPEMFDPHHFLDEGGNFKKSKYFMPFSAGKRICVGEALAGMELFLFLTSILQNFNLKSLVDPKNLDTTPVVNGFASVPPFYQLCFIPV
# Cytochrome P450 2C9 [8] = molecular target: T2, Cytochrome P450 2C9; assay: Drug metabolism assessed as intrinsic clearance for human recombinant CYP2C9-mediated compound formation per nmol protein treated with AM2201 at 10 uM after 90 mins; assay type: ADME; details: recombinant enzyme, 1.5 h
# Cytochrome P450 1A2 [9] = molecular target: T3, Cytochrome P450 1A2 (Homo sapiens, UniProt P05177); assay: Drug metabolism assessed as intrinsic clearance for human recombinant CYP1A2-mediated compound formation per nmol protein treated with AM2201 at 10 uM after 90 mins; assay type: ADME; details: recombinant enzyme, 1.5 h
# T3 sequence (P05177 whole entry): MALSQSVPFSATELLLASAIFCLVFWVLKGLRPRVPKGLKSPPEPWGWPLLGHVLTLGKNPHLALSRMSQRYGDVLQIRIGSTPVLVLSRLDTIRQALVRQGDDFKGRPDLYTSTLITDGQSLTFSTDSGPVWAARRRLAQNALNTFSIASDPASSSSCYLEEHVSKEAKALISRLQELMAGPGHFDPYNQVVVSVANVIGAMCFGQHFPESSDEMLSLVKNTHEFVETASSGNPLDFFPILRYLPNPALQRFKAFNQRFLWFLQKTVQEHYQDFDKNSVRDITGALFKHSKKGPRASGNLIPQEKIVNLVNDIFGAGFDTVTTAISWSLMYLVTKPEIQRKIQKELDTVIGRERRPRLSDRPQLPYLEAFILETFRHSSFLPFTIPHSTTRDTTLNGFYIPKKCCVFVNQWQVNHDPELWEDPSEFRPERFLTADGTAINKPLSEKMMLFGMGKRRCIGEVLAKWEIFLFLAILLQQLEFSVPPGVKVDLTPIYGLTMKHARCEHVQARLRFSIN
# Cannabinoid receptor 1 = Cannabinoid receptor 1 (Mus musculus, UniProt P47746); assay: Displacement of [3H]CP-55,940 from CB1 receptor in B6SJL mouse brain membrane after 90 mins by liquid scintillation spectrophotometric analysis; assay type: cell membranes
# Chain of Cannabinoid receptor 1 (P47746 whole entry): as the sequence (P47746 whole entry) above
# Outline: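 B6SJL mouse brain membranes (50 μg) with 0.2 nM [3H]CP-55,940 and competitor at 0.1 nM–10 μM. Buffer 5 mM MgCl2, 50 mM Tris, 0.05% BSA; 90 min at room temperature, triplicate. Nonspecific binding set with 10 μM WIN-55,212-2. Filtered on GF/B, washed with Tris/BSA, counted by scintillation. Specific binding given as % of vehicle.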
# Cytochrome P450 1A2 [10] = molecular target: T3, Cytochrome P450 1A2; assay: Drug metabolism assessed as intrinsic clearance for human recombinant CYP1A2-mediated compound formation per nmol protein treated with JWH-018 at 10 uM after 90 mins; assay type: ADME; details: recombinant enzyme, 1.5 h
# [11] = Drug level in human urine treated with JWH-018 by LC-MS/MS analysis; assay type: ADME, tissue-based
# Outline: (§2)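 Urine from suspected users (40 μl) incubated with or without β-glucuronidase (1.6 U/μl final) in 0.1 M sodium acetate pH 5.0, 60 min at 37°C with shaking. Analysed by positive-ESI LC-MS/MS against standards matrix-matched in blank pooled human urine, with confirmation by enhanced product ion spectra.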
# Cytochrome P450 2C19 [12] = molecular target: T4, Cytochrome P450 2C19 (Homo sapiens, UniProt P33261); assay: Drug metabolism assessed as intrinsic clearance for human recombinant CYP2C19-mediated compound formation per nmol protein treated with JWH-018 at 10 uM after 90 mins; assay type: ADME; details: recombinant enzyme, 1.5 h
# T4 sequence (P33261 whole entry): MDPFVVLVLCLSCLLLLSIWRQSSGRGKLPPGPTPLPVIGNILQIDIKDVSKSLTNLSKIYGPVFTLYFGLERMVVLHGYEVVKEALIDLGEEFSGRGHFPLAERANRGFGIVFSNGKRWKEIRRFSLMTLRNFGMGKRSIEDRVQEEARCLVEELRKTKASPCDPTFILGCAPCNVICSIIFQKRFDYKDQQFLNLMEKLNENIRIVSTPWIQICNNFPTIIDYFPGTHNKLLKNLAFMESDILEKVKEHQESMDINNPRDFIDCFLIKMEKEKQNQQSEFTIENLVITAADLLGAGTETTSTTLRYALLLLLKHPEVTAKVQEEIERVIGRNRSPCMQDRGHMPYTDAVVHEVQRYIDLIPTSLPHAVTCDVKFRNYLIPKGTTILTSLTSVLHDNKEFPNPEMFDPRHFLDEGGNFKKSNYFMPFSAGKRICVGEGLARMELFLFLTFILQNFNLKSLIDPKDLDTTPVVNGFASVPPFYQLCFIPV
# Liver microsome [13] = assay: Drug level in human liver microsomes treated with AM2201 at 10 uM after 20 mins by LC-MS/MS analysis; assay type: ADME; outline: as §1
# Cytochrome P450 2C19 [14] = molecular target: T4, Cytochrome P450 2C19; assay: Drug metabolism assessed as intrinsic clearance for human recombinant CYP2C19-mediated compound formation per nmol protein treated with AM2201 at 10 uM after 90 mins; assay type: ADME; details: recombinant enzyme, 1.5 h
# Cytochrome P450 2D6 [15] = molecular target: T5, Cytochrome P450 2D6 (Homo sapiens, UniProt P10635); assay: Drug metabolism assessed as intrinsic clearance for human recombinant CYP2D6-mediated compound formation per nmol protein treated with JWH-018 at 10 uM after 90 mins; assay type: ADME; details: recombinant enzyme, 1.5 h
# T5 sequence (P10635 whole entry): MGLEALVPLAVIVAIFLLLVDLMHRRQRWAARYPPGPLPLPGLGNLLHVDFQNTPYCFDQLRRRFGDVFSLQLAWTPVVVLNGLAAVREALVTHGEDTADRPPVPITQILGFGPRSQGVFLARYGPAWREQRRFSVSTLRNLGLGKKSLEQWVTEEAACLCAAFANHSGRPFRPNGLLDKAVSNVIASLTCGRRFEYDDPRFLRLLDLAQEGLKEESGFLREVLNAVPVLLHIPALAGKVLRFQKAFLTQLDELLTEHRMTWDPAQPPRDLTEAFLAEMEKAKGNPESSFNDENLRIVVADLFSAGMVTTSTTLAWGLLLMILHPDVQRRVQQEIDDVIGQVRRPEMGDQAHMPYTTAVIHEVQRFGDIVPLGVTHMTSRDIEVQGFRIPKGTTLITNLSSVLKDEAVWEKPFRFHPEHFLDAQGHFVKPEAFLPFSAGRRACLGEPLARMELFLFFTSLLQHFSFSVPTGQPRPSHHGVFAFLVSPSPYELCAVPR
# Cytochrome P450 2D6 [16] = molecular target: T5, Cytochrome P450 2D6; assay: Drug metabolism assessed as intrinsic clearance for human recombinant CYP2D6-mediated compound formation per nmol protein treated with AM2201 at 10 uM after 90 mins; assay type: ADME; details: recombinant enzyme, 1.5 h
# [17] = Drug metabolism in human urine assessed as (1-(5-hydroxypentyl)-1H-indol-3-yl)(naphthalen-1-yl)methanone formation by LC-MS/MS analysis; assay type: ADME, tissue-based; outline: as §2
# Cytochrome P450 3A4 [18] = molecular target: T6, Cytochrome P450 3A4 (Homo sapiens, UniProt P08684); assay: Drug metabolism assessed as human recombinant CYP3A4-mediated (1-(5-hydroxypentyl)-1H-indol-3-yl)(naphthalen-1-yl)methanone formation at 10 uM after 90 mins by LC-MS/MS analysis; assay type: ADME; details: recombinant enzyme, 1.5 h
# T6 sequence (P08684 whole entry): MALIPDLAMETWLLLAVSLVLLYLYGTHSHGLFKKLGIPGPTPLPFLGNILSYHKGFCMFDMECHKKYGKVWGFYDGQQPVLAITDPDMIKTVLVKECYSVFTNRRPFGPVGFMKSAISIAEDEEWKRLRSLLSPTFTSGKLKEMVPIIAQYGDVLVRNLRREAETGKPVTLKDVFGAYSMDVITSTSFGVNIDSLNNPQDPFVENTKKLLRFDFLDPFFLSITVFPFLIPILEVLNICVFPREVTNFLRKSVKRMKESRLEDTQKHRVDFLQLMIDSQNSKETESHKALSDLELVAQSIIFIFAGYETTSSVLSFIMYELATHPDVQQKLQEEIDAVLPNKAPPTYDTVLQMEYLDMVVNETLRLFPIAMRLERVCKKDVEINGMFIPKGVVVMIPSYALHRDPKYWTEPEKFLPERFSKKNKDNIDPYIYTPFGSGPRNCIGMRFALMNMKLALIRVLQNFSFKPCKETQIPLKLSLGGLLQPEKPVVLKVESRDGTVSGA
# Outline: (§3)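 Recombinant human CYP2E1 or CYP3A4 (2 pmol) incubated with substrate at 10 μM final, dried from ethanol. Buffer 0.1 M KPO4 pH 7.4 with NADPH-regenerating system, which starts the reaction. 90 min at 37°C, triplicate, with no-substrate, no-protein and no-NADPH controls. Stopped with ethanol, centrifuged, and metabolites quantified by LC-MS/MS.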
# [19] = Drug metabolism in human urine assessed as 5-(3-(1-naphthoyl)-1H-indol-1-yl)pentanoic acid formation by LC-MS/MS analysis; assay type: ADME, tissue-based; outline: as §2
# Cytochrome P450 2E1 [20] = molecular target: T7, Cytochrome P450 2E1 (Homo sapiens, UniProt P05181); assay: Drug metabolism assessed as human recombinant CYP2E1-mediated 5-(3-(1-naphthoyl)-1H-indol-1-yl)pentanoic acid formation at 10 uM after 90 mins by LC-MS/MS analysis; assay type: ADME; details: recombinant enzyme, 1.5 h; outline: as §3
# T7 sequence (P05181 whole entry): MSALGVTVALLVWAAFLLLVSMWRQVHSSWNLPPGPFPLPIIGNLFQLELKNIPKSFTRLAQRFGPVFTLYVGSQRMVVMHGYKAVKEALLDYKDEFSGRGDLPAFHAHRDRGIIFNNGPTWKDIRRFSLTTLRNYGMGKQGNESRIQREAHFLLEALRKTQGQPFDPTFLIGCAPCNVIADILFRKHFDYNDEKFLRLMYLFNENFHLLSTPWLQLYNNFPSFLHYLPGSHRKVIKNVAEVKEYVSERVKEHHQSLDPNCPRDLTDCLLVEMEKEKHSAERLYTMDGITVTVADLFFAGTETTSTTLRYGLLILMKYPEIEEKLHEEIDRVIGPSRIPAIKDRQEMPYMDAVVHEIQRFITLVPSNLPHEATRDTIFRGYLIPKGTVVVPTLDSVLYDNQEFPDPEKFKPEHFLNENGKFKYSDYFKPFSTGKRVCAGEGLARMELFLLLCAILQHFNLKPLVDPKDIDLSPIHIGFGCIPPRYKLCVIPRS
# Cytochrome P450 2E1 [21] = molecular target: T7, Cytochrome P450 2E1; assay: Drug metabolism assessed as human recombinant CYP2E1-mediated (1-(4-hydroxypentyl)-1H-indol-3-yl)(naphthalen-1-yl)methanone formation at 10 uM after 90 mins by LC-MS/MS analysis; assay type: ADME; details: recombinant enzyme, 1.5 h; outline: as §3
# Liver microsome [22] = assay: Drug metabolism in human liver microsomes assessed as (5-hydroxy-1-pentyl-1H-indol-3-yl)(naphthalen-1-yl)methanone formation at 10 uM after 20 mins by LC-MS/MS analysis; assay type: ADME; outline: as §1
# Cytochrome b5 [23] = molecular target: T1, Cytochrome b5; assay: Drug metabolism assessed as cytochrome b5 (unknown origin)-mediated (5-hydroxy-1-pentyl-1H-indol-3-yl)(naphthalen-1-yl)methanone formation at 10 uM after 90 mins by LC-MS/MS analysis in presence of oxidoreductase; assay type: ADME; details: 1.5 h
# Cytochrome P450 3A4 [24] = molecular target: T6, Cytochrome P450 3A4; assay: Drug metabolism assessed as human recombinant CYP3A4-mediated 5-(3-(1-naphthoyl)-1H-indol-1-yl)pentanoic acid formation at 10 uM after 90 mins by LC-MS/MS analysis; assay type: ADME; details: recombinant enzyme, 1.5 h; outline: as §3
# Liver microsome [25] = assay: Drug metabolism in human liver microsomes assessed as (6-hydroxy-1-pentyl-1H-indol-3-yl)(naphthalen-1-yl)methanone formation at 10 uM after 20 mins by LC-MS/MS analysis; assay type: ADME; outline: as §1
# Cytochrome P450 3A4 [26] = molecular target: T6, Cytochrome P450 3A4; assay: Drug metabolism assessed as human recombinant CYP3A4-mediated (1-(4-hydroxypentyl)-1H-indol-3-yl)(naphthalen-1-yl)methanone formation at 10 uM after 90 mins by LC-MS/MS analysis; assay type: ADME; details: recombinant enzyme, 1.5 h; outline: as §3
# [27] = Drug metabolism in human urine assessed as (1-(4-hydroxypentyl)-1H-indol-3-yl)(naphthalen-1-yl)methanone formation by LC-MS/MS analysis; assay type: ADME, tissue-based; outline: as §2
# Liver microsome [28] = assay: Drug metabolism in human liver microsomes assessed as (7-hydroxy-1-pentyl-1H-indol-3-yl)(naphthalen-1-yl)methanone formation at 10 uM after 20 mins by LC-MS/MS analysis; assay type: ADME; outline: as §1
# Cytochrome P450 2E1 [29] = molecular target: T7, Cytochrome P450 2E1; assay: Drug metabolism assessed as human recombinant CYP2E1-mediated (1-(5-hydroxypentyl)-1H-indol-3-yl)(naphthalen-1-yl)methanone formation at 10 uM after 90 mins by LC-MS/MS analysis; assay type: ADME; details: recombinant enzyme, 1.5 h; outline: as §3
# [30] = Drug metabolism in human urine assessed as (1-(5-fluoro-4-hydroxypentyl)-1H-indol-3-yl)(naphthalen-1-yl)methanone formation by LC-MS/MS analysis; assay type: ADME, tissue-based; outline: as §2
# Cytochrome P450 2E1 [31] = molecular target: T7, Cytochrome P450 2E1; assay: Drug metabolism assessed as human recombinant CYP2E1-mediated (1-(5-fluoro-4-hydroxypentyl)-1H-indol-3-yl)(naphthalen-1-yl)methanone formation at 10 uM after 90 mins by LC-MS/MS analysis; assay type: ADME; details: recombinant enzyme, 1.5 h; outline: as §3
# Cytochrome P450 3A4 [32] = molecular target: T6, Cytochrome P450 3A4; assay: Drug metabolism assessed as human recombinant CYP3A4-mediated (1-(5-fluoro-4-hydroxypentyl)-1H-indol-3-yl)(naphthalen-1-yl)methanone formation at 10 uM after 90 mins by LC-MS/MS analysis; assay type: ADME; details: recombinant enzyme, 1.5 h; outline: as §3
Compound,Activity [1],Activity [2],CLH (Liver microsome [3]),CLH (Liver microsome [6]),Ki (Cannabinoid receptor 1),Drug metabolism [17],Drug metabolism (Cytochrome P450 3A4 [18]),Drug metabolism [19],Drug metabolism (Cytochrome P450 2E1 [20]),Drug metabolism (Cytochrome P450 3A4 [24]),Drug metabolism (Cytochrome P450 2E1 [29]),other results
CCCCCCC(C)(C)c1ccc([C@@H]2C[C@H](O)CC[C@H]2CCCO)c(O)c1,inactive,Active,–,–,–,–,–,–,–,–,–,–
CCCCCn1cc(C(=O)c2cccc3ccccc23)c2ccc(O)cc21,–,–,0 µL/min/g,1 µL/min/mg,–,–,–,–,–,–,–,Drug metabolism (Liver microsome [4]): metabolite_detected; Drug metabolism (Cytochrome b5 [5]): metabolite_detected
O=C(O)CCCCn1cc(C(=O)c2cccc3ccccc23)c2ccccc21,–,inactive,0.6 µL/min/g,0 µL/min/mg,> 10000 nM,–,–,–,–,–,–,CL (Cytochrome P450 2C9 [7]): 0 µL/min; CL (Cytochrome P450 2C9 [8]): 111 µL/min; CL (Cytochrome P450 1A2 [9]): 89 µL/min; CL (Cytochrome P450 1A2 [10]): 23 µL/min; Drug metabolism [11]: metabolite_detected; CL (Cytochrome P450 2C19 [12]): 0 µL/min; Drug metabolism (Liver microsome [13]): 4.7 ng/mL; CL (Cytochrome P450 2C19 [14]): 28 µL/min; CL (Cytochrome P450 2D6 [15]): 0 µL/min; CL (Cytochrome P450 2D6 [16]): 0.371 µL/min
CCCCCn1cc(C(=O)c2cccc3ccccc23)c2ccccc21,inactive,Active,–,–,1.3 nM,metabolite_detected,metabolite_not_detected,metabolite_detected,metabolite_not_detected,metabolite_not_detected,metabolite_not_detected,Drug metabolism (Cytochrome P450 2E1 [21]): metabolite_not_detected; Drug metabolism (Liver microsome [22]): metabolite_detected; Drug metabolism (Cytochrome b5 [23]): metabolite_detected; Drug metabolism (Liver microsome [25]): metabolite_detected; Drug metabolism (Cytochrome P450 3A4 [26]): metabolite_not_detected; Drug metabolism [27]: metabolite_detected; Drug metabolism (Liver microsome [28]): metabolite_detected
O=C(c1cccc2ccccc12)c1cn(CCCCCF)c2ccccc12,inactive,Active,–,–,0.395 nM,metabolite_detected,metabolite_not_detected,metabolite_detected,metabolite_not_detected,metabolite_not_detected,metabolite_not_detected,Drug metabolism [30]: metabolite_detected; Drug metabolism (Cytochrome P450 2E1 [31]): metabolite_not_detected; Drug metabolism (Cytochrome P450 3A4 [32]): metabolite_not_detected
